A short description of series [1]: Metabolic stability in human liver microsomes. Type of series: in vitro ADME. (Liver microsomes are a subcellular fraction often used to study metabolism.)
Series [2] can be described thus: Metabolic stability in human hepatocytes. Format: in vitro ADME.
Series [3] in a line: Apparent passive permeability, RRCK. Format: in vitro ADME, Canine.
A further series in a line: iv/po PK in rat. Type of series: in vivo. Summed up:
(§1)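 Each species study used two animals per dose. Clearance is the observed plasma clearance. The same studies also gave steady-state volume of distribution, half-life, oral bioavailability and percent renal clearance.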

A further series has as its target PDE5A1 (Homo sapiens, UniProt O76074). Nature of the series: Phosphodiesterase SPA assay, PDE5A1. Type of series: biochemical. The following applies: PDE5/2 selectivity.
Series [4] deals with broad spectrum BioPrint panel. Nature of the series: Broad spectrum BioPrint panel selectivity screening. The following applies: no significant activities.
A further series in a line: iv/po PK in NHP. The following applies: male, cynomolgus monkey, plasma, 1 mg/kg. Type of series: in vivo, Cynomolgus monkeys. Summed up:
as §1

Series [5] in a line: Predicted human pharmacokinetics. The following applies: predicted from in vitro and in vivo properties.

Some results are limits rather than exact numbers.

On to `Cc1nn2c(-c3c(CO)nn(C)c3-c3ccc(C(F)(F)F)cc3)nc(CO)c2c(=O)[nH]1` [Compound 6], for which, in series [1], the intrinsic metabolic clearance (CLint scaled) (usually a measure of how fast metabolising enzymes remove a compound, apart from limits set by blood flow) was less than 9.2 mL/min/kg.
Regarding `Cc1nn2c(-c3c(C)nn(C)c3-c3ccc(C(F)(F)F)cc3)nc(C)c2c(=O)[nH]1` [Compound 1], the intrinsic clearance (CLint scaled) was determined as 16 mL/min/kg in series [1] and 18 mL/min/kg in series [2]. Moreover, in series [3] (dog, MDCK), the Papp (as a rule, a coefficient for how fast a substance crosses the barrier) stood at 23 ×10⁻⁶ cm/s. In addition, in “iv/po PK in rat”, the “in vivo rat clearance profile” value is “not show any extra-hepatic clearance pathways”.
Turning to `Cc1nn2c(-c3c(C)nn(C)c3-c3ccc(C(F)(F)F)cc3)nc(CO)c2c(=O)[nH]1` [Compound 2, 7-(1,3-dimethyl-5-(4-(trifluoromethyl)phenyl)-1H-pyrazol-4-yl)-5-(hydroxymethyl)-2-methylimidazo[5,1-f][1,2,4]triazin-4(3H)-one], the “selectivity over other phosphodiesterases (margin)” value at PDE5A1 was not below 1000 fold. Also, the CLint scaled in series [1] was less than 8 mL/min/kg. Besides, in series [2], the CLint scaled is less than 0.36 mL/min/kg. In series [3] (RRCK Papp, 2 vs 1), the “decrease of passive permeability relative to 1” value is 3 fold. Further, the “IC50 or EC50 in BioPrint panel” value in series [4] was more than 10 µM. In the series “iv/po PK in NHP”, this molecule registered a clearance of 4 mL/min/kg. Further, in series [5], the “predicted human plasma clearance” value is recorded as 2.9 mL/min/kg, the “predicted human t1/2” value is 3.7 h and the “predicted human volume of distribution” value is given as 0.9 L/kg.
Consider `Cc1nn2c(-c3c(CO)nn(C)c3-c3ccc(C(F)(F)F)cc3)nc(C)c2c(=O)[nH]1` [Compound 5], for which the intrinsic metabolic clearance (CLint scaled) in series [1] is less than 8 mL/min/kg.

Values taken from paper PMC5807869 (ACS Medicinal Chemistry Letters, 2018).
